# Measurements published in ChEMBL document CHEMBL1212820, “Novel hinge binder improves activity and pharmacokinetic properties of BRAF inhibitors” (J Med Chem, 2010).
# Experiments:
# [1] = Growth inhibition of human WM266.4 cells expressing BRAF V600E mutant after 5 days by SRB assay; type: functional; details: WM 266-4, 120 h
# In short: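 Antiproliferative SRB assay in WM266.4 (BRAF mutant), WM1361 (NRAS mutant) and D24 (BRAF/NRAS wild-type) melanoma cells, with GI50 derived from the assay.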
# [2] = molecular target: T1, Serine/threonine-protein kinase B-raf (Homo sapiens, UniProt P15056, V600E); assay: Inhibition of B-Raf V600E mutant
# In short: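 Enzymatic IC50 determined in vitro against purified V600E BRAF.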
# [3] = molecular target: T1, Serine/threonine-protein kinase B-raf; assay: Inhibition of BRAF V600E mutant-mediated ERK phosphorylation in human WM266.4 cells; type: cell-based
# In short: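 Cellular IC50 for inhibition of phosphoERK formation.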
# T1 sequence (P15056 2-766 V600E limits assumed): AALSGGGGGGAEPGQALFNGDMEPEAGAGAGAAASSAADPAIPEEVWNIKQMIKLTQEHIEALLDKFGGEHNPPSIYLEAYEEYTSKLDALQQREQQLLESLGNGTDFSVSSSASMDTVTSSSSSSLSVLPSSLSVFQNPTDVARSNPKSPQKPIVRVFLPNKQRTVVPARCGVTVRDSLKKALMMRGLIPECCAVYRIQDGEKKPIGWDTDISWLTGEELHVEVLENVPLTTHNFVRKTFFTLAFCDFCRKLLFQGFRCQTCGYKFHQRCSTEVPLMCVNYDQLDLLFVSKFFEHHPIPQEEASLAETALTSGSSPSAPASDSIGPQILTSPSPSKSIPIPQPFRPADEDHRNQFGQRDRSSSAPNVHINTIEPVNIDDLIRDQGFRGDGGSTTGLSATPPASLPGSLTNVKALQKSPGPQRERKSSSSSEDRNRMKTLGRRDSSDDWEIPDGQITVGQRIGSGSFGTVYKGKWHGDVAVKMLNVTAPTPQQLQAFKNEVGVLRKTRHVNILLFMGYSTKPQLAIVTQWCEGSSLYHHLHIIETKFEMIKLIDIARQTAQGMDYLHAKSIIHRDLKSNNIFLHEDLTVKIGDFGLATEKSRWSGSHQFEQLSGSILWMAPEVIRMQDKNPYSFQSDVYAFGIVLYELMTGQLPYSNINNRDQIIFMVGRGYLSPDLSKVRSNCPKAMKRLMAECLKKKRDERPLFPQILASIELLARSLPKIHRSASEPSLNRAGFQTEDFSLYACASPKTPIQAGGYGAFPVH
Structure (SMILES),GI50 [1] [nM],IC50 [2] [nM],IC50 [3] [nM]
CC(C)(C)c1cc(NC(=O)c2cccc(Oc3ccnc4[nH]c(=O)cnc34)c2)n(-c2ccccc2)n1,2000,870,5000
Cc1ccc(-n2nc(C(C)(C)C)cc2NC(=O)Nc2ccc(Oc3ccnc4nc(N)c(=O)[nH]c34)cc2F)cc1,128,222,70
Cc1nc2c(Oc3cccc(NC(=O)c4cccc(C(C)(C)C)c4)c3)ccnc2[nH]c1=O,890,10,1430
CSc1cc(Oc2ccnc3ncc(=O)[nH]c23)ccc1NC(=O)Nc1ccc(Cl)c(C(F)(F)F)c1,4300,71,3990
CNc1cnc2c(Oc3ccc(NC(=O)Nc4cc(C(F)(F)F)ccc4F)c(F)c3)ccnc2n1,48000,107,45000
O=C(Nc1cc(C(F)(F)F)ccc1F)Nc1ccc(Oc2ccnc3nc(C(F)(F)F)c(=O)[nH]c23)c2ccccc12,10000,1080,8500
CN1CCN(c2cnc3c(Oc4ccc(NC(=O)Nc5cc(C(C)(C)C)nn5-c5ccccc5)c(F)c4)ccnc3n2)CC1,417,4100,750
O=C(Nc1ccc(Oc2ccnc3ncc(=O)[nH]c23)cc1)Nc1ccc(Cl)c(C(F)(F)F)c1,8800,1290,> 100000
O=C(Nc1cccc(Oc2ccnc3ncc(=O)[nH]c23)c1)c1cccc(OC(F)(F)F)c1,6800,306,37000
Cc1ccc(-n2nc(C(C)(C)C)cc2NC(=O)Nc2ccc(Oc3ccnc4[nH]nnc34)cc2F)cc1,1980,1370,3100
Cc1ccc(-n2nc(C(C)(C)C)cc2NC(=O)Nc2ccc(Oc3ccnc4nc(N5CCOCC5)cnc34)cc2F)cc1,235,> 10000,280
CSc1cc(Oc2ccnc3[nH]c(=O)c(C)nc23)ccc1NC(=O)Nc1cc(C(C)(C)C)nn1-c1ccc(C)cc1,3,24,6
CN1CCN(c2cnc3c(Oc4ccc(NC(=O)Nc5cc(C(F)(F)F)ccc5F)c(F)c4)ccnc3n2)CC1,120,110,16000
O=C(Nc1ccc(Oc2ccnc3ncc(=O)[nH]c23)cc1)Nc1cc(C(F)(F)F)ccc1F,4000,1290,4200
O=C(Nc1ccc(Cl)c(C(F)(F)F)c1)Nc1ccc(Oc2ccnc3[nH]c(=O)cnc23)cc1F,1300,6,660
Cc1ccc(-n2nc(C(C)(C)C)cc2NC(=O)Nc2ccc(Oc3ccnc4[nH]c(=O)[nH]c34)cc2F)cc1,46,,
Cc1nc2nccc(Oc3ccc(NC(=O)Nc4cc(C(F)(F)F)ccc4F)c(F)c3)c2[nH]c1=O,2700,258,20000
O=C(Nc1cc(C(F)(F)F)ccc1F)Nc1ccc(Oc2ccnc3ncc(=O)[nH]c23)c2ccccc12,486,84,2070
Cc1ccc(-n2nc(C(C)(C)C)cc2NC(=O)Nc2ccc(Oc3ccnc4[nH]c(=O)c(C)nc34)c3ccccc23)cc1,75,99,5
Cc1ccc(-n2nc(C(C)(C)C)cc2NC(=O)Nc2cccc(Oc3ccnc4[nH]c(=O)c(C)nc34)c2)cc1,69,132,69
CSc1cc(Oc2ccnc3[nH]c(=O)c(C)nc23)ccc1NC(=O)Nc1cc(C(F)(F)F)ccc1F,225,2,97
Cc1ccc(-n2nc(C(C)(C)C)cc2NC(=O)Nc2ccc(Oc3ccnc4nc(C)c(=O)[nH]c34)c3ccccc23)cc1,1500,17000,176
CN(C)c1nc2c(Oc3ccc(NC(=O)Nc4cc(C(C)(C)C)nn4-c4ccccc4)c(F)c3)ccnc2[nH]1,574,1670,1700
CSc1cc(Oc2ccnc3[nH]c(=O)[nH]c23)ccc1NC(=O)Nc1cc(C(C)(C)C)nn1-c1ccc(C)cc1,16,,
